High-throughput results: PubChem BioAssay, several laboratories
TNAP act hi DEA: increases human TNAP activity under high phosphate acceptor concentration; P05186; purified TNAP, CDP-star luminescence, 1 M DEA, 30 min; active compounds read high; 0 = EDTA background, 1 = DMSO-only activity; activation factor at 20 µM; 200,000 tested, under 10 active;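 active means activation factor at least 2 at 20 µM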
Target sequence (P05186 whole entry, looked up): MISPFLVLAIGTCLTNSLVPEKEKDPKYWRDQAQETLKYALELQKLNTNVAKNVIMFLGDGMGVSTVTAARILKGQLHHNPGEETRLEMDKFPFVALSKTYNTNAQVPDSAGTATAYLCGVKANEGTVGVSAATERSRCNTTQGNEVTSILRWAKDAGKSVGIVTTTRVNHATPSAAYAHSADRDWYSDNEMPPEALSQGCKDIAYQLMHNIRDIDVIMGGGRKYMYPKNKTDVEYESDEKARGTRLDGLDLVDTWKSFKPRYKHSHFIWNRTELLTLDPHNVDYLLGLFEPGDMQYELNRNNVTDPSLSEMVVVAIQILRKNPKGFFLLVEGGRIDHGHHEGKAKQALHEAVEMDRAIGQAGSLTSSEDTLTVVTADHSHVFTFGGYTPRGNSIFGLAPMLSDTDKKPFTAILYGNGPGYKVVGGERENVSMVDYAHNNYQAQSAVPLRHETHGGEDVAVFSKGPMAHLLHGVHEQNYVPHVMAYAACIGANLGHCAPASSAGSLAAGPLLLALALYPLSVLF
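Control set: EDTA negative control, DMSO positive control / Assay system: human TNAP / Quantity: TNAP 1/800 final / Evaluation: TNAP activation factor scaled between EDTA and DMSO control wells / Measured by: luminescent substrate turnover signal / Compound dosing: one dose, 20 µM / Times: 30 min enzyme reaction at room temperature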
Arbovirus inh: antivirals against arbovirus infection; arbovirus infection cell-based antiviral screen; inhibition, % at 10 µM; 200,000 compounds, 0.37% hits; in the data active means inhibition above about 30%
TNAP inh hiacc: blocks human TNAP under high phosphate acceptor concentration. purified TNAP, CDP-star luminescence, 1 M DEA. 200,000 compounds, 0.03% hits. inhibition, % at 20 µM;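 active means over 50% inhibition of tissue-nonspecific alkaline phosphatase at 20 µM in the single-dose screen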;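 further: plate controls were DMSO wells for no effect and EDTA-quenched wells as full inhibition for full effect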
TNAP inh no acc: TNAP (human) inhibition, acceptor-free conditions | purified TNAP, CDP-star luminescence, 30 min | inhibition, % at 20 µM | 200,000 compounds, 0.26% hits | AID 1012;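 active means tissue-nonspecific alkaline phosphatase inhibition above about 50% at 20 µM in the single-dose screen, limit read from the data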;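 further: 0% = DMSO negative control and 100% = EDTA positive control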
WT yeast gro inh: growth inhibition of WT yeast, mitochondrial fusion screen; inhibition, % at 10 µM; 190,000 compounds, 2.1% hits; mitochondrial fusion phenotypic screen, WT strain; AID 1362; in the data active means inhibition above about 58%; tested in S. cerevisiae
* = called active by the depositor. Compounds with a hit are over-represented: about 2.6% of the library has one in this group of screens.

Screening CCOC(=O)CSC1=C(C#N)C(c2ccc(OC)cc2)C2=C(CC(C)(C)CC2=O)N1 (stereo not given) returned TNAP act hi DEA 1, Arbovirus inh 1, TNAP inh hiacc -4, TNAP inh no acc -14 and WT yeast gro inh 24.
`COc1ccc(C(C)(C)C)cc1NC(=O)Nc1ccc2c(c1)OCO2` gave TNAP act hi DEA 1, Arbovirus inh -1, TNAP inh hiacc -2, TNAP inh no acc -9 and WT yeast gro inh 68*.
`Cc1cccc(N2CCN(C(c3cccs3)c3nnnn3C(C)(C)C)CC2)c1C` (stereo not given) gave TNAP act hi DEA 1.1, Arbovirus inh 14, TNAP inh hiacc -8, TNAP inh no acc -7 and WT yeast gro inh 47.
Cc1ccccc1Nc1cc(C)c2c(O)cccc2n1 was read as TNAP act hi DEA 1, Arbovirus inh -34, TNAP inh hiacc -3, TNAP inh no acc -9 and WT yeast gro inh 58*.
CCOC(=O)c1ccc(N2CCN(c3ccccc3F)CC2)c(NC(=O)Nc2ccccc2)c1 was read as TNAP act hi DEA 1.1, Arbovirus inh 31*, TNAP inh hiacc -14, TNAP inh no acc -118 and WT yeast gro inh -38.
O=C(NCc1ccccn1)C(=O)Nc1nc(C23CC4CC(CC(C4)C2)C3)cs1 was read as TNAP act hi DEA 1, Arbovirus inh -33, TNAP inh hiacc -1, TNAP inh no acc -18 and WT yeast gro inh 71*.
Screening CN=c1scc(C)n1/N=C/c1ccc(O)cc1 returned TNAP act hi DEA 1, Arbovirus inh -28, TNAP inh hiacc -2, TNAP inh no acc -4 and WT yeast gro inh -3.
`CC(=O)Nc1ccc(-c2cn3ccsc3n2)cc1` gave TNAP act hi DEA 1, Arbovirus inh 3, TNAP inh hiacc -4, TNAP inh no acc -3 and WT yeast gro inh -8.
Screening CCN(CC)c1ccc(NC(=O)c2c(OC)cccc2OC)c(C)c1 returned TNAP act hi DEA 1, Arbovirus inh 38*, TNAP inh hiacc 3, TNAP inh no acc -8 and WT yeast gro inh -2.
Screening CC(=O)C(N=Nc1ccccc1)(Sc1nnc(-c2ccccc2)n1-c1ccccc1)C(=O)Nc1ccccc1 (stereo not given) returned TNAP act hi DEA 1, Arbovirus inh -8, TNAP inh hiacc -1, TNAP inh no acc -5 and WT yeast gro inh 28.
S=C(NCc1ccccc1)N1CCN(c2cccc(Cl)c2)CC1 was read as TNAP act hi DEA 1, Arbovirus inh -21, TNAP inh hiacc -2, TNAP inh no acc -16 and WT yeast gro inh 70*.
Screening OC(CNCC1CCCO1)Cn1c2ccc(Cl)cc2c2cc(Cl)ccc21 (stereo not given) returned TNAP act hi DEA 1, Arbovirus inh -31, TNAP inh hiacc -3, TNAP inh no acc -2 and WT yeast gro inh 7.
For CCOC(=O)CC(=O)CSc1nc(-c2cccnc2)cc(C)c1C#N the results were TNAP act hi DEA 1.1, Arbovirus inh 0, TNAP inh hiacc -5, TNAP inh no acc -11 and WT yeast gro inh 60*.
Screening Cc1ccccc1NC(=S)NCCSc1ccc(Cl)cc1 returned TNAP act hi DEA 1, Arbovirus inh -15, TNAP inh hiacc -5, TNAP inh no acc -9 and WT yeast gro inh 80*.
For Cc1ccc(-c2n[nH]c(=S)n2/N=C/C=C\c2ccccc2[N+](=O)[O-])cc1 the results were TNAP act hi DEA 1, Arbovirus inh 2, TNAP inh hiacc 0 and TNAP inh no acc 30.
CCc1ccc(OCc2n[nH]c(=S)n2C(C)CCCC(C)C)cc1 (stereo not given) was read as TNAP act hi DEA 1, Arbovirus inh -9, TNAP inh hiacc -1, TNAP inh no acc -8 and WT yeast gro inh 60*.
Screening CC1(NC(=S)N(CCO)CCO)CCS(=O)(=O)C1 (stereo not given) returned TNAP act hi DEA 1.1, Arbovirus inh -4, TNAP inh hiacc -6, TNAP inh no acc -4 and WT yeast gro inh -9.
Screening CCOC(=O)/C(=C/c1c2ccccc2cc2ccccc12)NC(=O)c1ccccc1 returned TNAP act hi DEA 1, Arbovirus inh -15, TNAP inh hiacc 2, TNAP inh no acc -1 and WT yeast gro inh 60*.
For COC(=O)c1sccc1NC(=O)CSc1ccccc1NS(=O)(=O)c1ccc(Br)cc1 the results were TNAP act hi DEA 1.1, Arbovirus inh 32*, TNAP inh hiacc -5, TNAP inh no acc 5 and WT yeast gro inh 6.
For O=C(COc1ccc2ccccc2c1)N/N=C/C1CC=CCC1 (stereo not given) the results were TNAP act hi DEA 1, Arbovirus inh -3, TNAP inh hiacc -4, TNAP inh no acc -6 and WT yeast gro inh -12.
For CCO[C@H]1OC(C(=O)NCc2ccccc2)=C[C@@H](c2ccc(C(F)(F)F)cc2)[C@@H]1CCCO the results were TNAP act hi DEA 1, Arbovirus inh -20, TNAP inh hiacc -1, TNAP inh no acc -4 and WT yeast gro inh 27.
For O=C(Nc1ccccc1Cl)c1cccs1 the results were TNAP act hi DEA 1, Arbovirus inh 5, TNAP inh hiacc 1, TNAP inh no acc -4 and WT yeast gro inh -44.
Screening CCc1nn2cc(C(=O)c3ccccc3O)cnc2c1-c1ccc(F)cc1 returned TNAP act hi DEA 1, Arbovirus inh 41*, TNAP inh hiacc 1, TNAP inh no acc 2 and WT yeast gro inh 39.
O=C(C[n+]1cn(C(F)F)c2ccccc21)c1ccc(OC(F)F)cc1 was read as TNAP act hi DEA 1, Arbovirus inh -7, TNAP inh hiacc -5, TNAP inh no acc -1 and WT yeast gro inh 71*.
Screening Cc1nc(NCc2ccco2)c2c(C)c(C)sc2n1 returned TNAP act hi DEA 1.1, Arbovirus inh -28, TNAP inh hiacc -7, TNAP inh no acc -10 and WT yeast gro inh 2.
Screening COc1ccccc1CCN1C(=S)NC(C)(C)CC1(C)O (stereo not given) returned TNAP act hi DEA 1, Arbovirus inh 6, TNAP inh hiacc -1, TNAP inh no acc 2 and WT yeast gro inh 70*.
Screening CN(C)c1ccc(/C=C2\CCC/C(=C\c3ccccc3)C2=O)cc1 returned TNAP act hi DEA 0.8, Arbovirus inh -6, TNAP inh hiacc 20, TNAP inh no acc 10 and WT yeast gro inh 0.
`Clc1ccc(-c2csc(Nc3ccccc3)[n+]2Cc2ccco2)c(Cl)c1` gave TNAP act hi DEA 1, Arbovirus inh -12, TNAP inh hiacc -1, TNAP inh no acc -7 and WT yeast gro inh 72*.
Cc1cccc(NC(=S)NCCSc2ccc(Cl)cc2)c1 was read as TNAP act hi DEA 1.1, Arbovirus inh -29, TNAP inh hiacc -7, TNAP inh no acc -23 and WT yeast gro inh 81*.
`Cc1nc(N2CCC(C)CC2)c2c(C)c(C(=O)O)sc2n1` gave TNAP act hi DEA 1, Arbovirus inh 5, TNAP inh hiacc 2, TNAP inh no acc -2 and WT yeast gro inh -1.
Screening Cc1onc(-c2ccccc2Cl)c1C(=O)Nc1nnc(-c2ccc(Cl)cc2Cl)s1 returned TNAP act hi DEA 1, Arbovirus inh -14, TNAP inh hiacc -2, TNAP inh no acc -8 and WT yeast gro inh 63*.
